Screens as filed in PubChem BioAssay.
Hits are enriched below; roughly 2.6% of the tested compounds scored in any of these assays.
core dimer inh = inhibitors of HCV core protein dimerization, primary screen, biochemical, TR-FRET, high-throughput; TR-FRET GST/Flag-core106 dimerization, 1536-well; inhibition, % at 5 µM; 0.33% of 300,000 active; AID 1899, 2009;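 active means inhibition above the mean of all tested compounds plus 3 SD, set per screening campaign, cut at about 45% in these data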
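Assay system: Tagged HCV core106 pair (GST and Flag) | Buffer or medium: KF-containing HEPES buffer, pH 7.45, DTT, CHAPS, BSA | Also added: Eu donor and XL665 acceptor anti-tag antibodies | Dosing: One concentration, 5 µM, in 0.5% DMSO | Timing: 4 h at 22.5 °C | Technique: TR-FRET 671 and 617 nm emission | Repeats: Singlicate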
NadD block = inhibitors of S. aureus NadD, primary screen, biochemical, colorimetric, uHTS; Nicotinate-nucleotide adenylyltransferase NadD (Staphylococcus aureus N315); purified NadD enzyme, colorimetric absorbance read-out; inhibition, % at 20 µM; 0.78% of 360,000 active; in the data active means inhibition above about 26%
ABHD5 PLIN5 PPI = ABHD5-PLIN5 interaction inhibitors, primary screen, cell lysate, split luciferase complementation, luminescence; Perilipin-5 (Homo sapiens) + 1-acylglycerol-3-phosphate O-acyltransferase ABHD5 (Homo …; Split G. princeps luciferase complementation, 4 h; inhibition, % at 4 µM; 0.78% of 360,000 active;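 active means inhibition above the mean inhibition across every tested compound plus 3 SD, cut at about 22% in these data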;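 further: 0% = DMSO only wells and the 100% control is not disclosed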
Target sequence (Q00G26 whole entry, looked up): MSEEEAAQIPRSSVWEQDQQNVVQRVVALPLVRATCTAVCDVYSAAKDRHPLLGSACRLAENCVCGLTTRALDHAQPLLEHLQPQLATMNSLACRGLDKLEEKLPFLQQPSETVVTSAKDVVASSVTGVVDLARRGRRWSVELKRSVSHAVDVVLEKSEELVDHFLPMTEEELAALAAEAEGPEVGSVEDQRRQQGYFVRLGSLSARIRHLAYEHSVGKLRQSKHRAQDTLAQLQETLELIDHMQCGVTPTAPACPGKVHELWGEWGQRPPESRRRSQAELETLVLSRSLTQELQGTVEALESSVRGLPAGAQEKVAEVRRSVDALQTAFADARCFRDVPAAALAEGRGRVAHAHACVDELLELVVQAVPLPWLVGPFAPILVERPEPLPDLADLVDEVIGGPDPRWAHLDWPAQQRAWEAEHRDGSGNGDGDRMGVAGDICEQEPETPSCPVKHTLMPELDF
Target sequence (Q8WTS1 whole entry, looked up): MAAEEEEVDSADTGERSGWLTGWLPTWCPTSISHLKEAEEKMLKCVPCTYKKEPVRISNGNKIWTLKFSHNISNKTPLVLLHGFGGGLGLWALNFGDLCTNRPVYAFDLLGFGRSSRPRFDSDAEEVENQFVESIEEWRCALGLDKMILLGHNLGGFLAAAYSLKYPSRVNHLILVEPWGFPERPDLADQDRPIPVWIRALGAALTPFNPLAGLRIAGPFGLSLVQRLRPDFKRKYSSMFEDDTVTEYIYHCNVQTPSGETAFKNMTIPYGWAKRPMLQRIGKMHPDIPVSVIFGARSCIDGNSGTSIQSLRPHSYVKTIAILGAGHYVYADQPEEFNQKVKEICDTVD
rCAG binder = binders of r(CAG) RNA repeats, primary screen, biochemical, fluorescence; r(CAG) RNA repeat, TO-PRO-1 dye displacement fluorescence; inhibition, % at 3 µM; AID 651821, 2012; 1.3% of 370,000 active;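 active means inhibition above the plate cutoff, the mean of all test compounds on that plate plus 3 SD, cut at about 35% in these data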;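 further: 0% = DMSO alone and 100% = 100 µM mitoxantrone as full dye displacement; higher means more dye released from RNA so lower well fluorescence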
ABHD5 PLIN5 conf = ABHD5-PLIN5 interaction inhibitors, confirmation, biochemical, luminescence; shares compounds with ABHD5 PLIN5 PPI; inhibition, % at 4 µM; 67% of 2,200 active; AID 651612, 2012; in the data active means inhibition above about 23%;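 further: 0% = DMSO vehicle wells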
HNF4 split-luc = HNF4 dimerization inhibitors, counter-screen for ABHD5-PLIN5 interaction inhibitor project, biochemical, split-luciferase complementation, luminescence | shares compounds with ABHD5 PLIN5 PPI | inhibition, % at 4 µM | 77% of 2,200 active;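 active means mean inhibition across replicate wells exceeding the computed hit threshold, cut at about 13% in these data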;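 further: light from luciferase halves that rejoin when HNF4 fusion proteins dimerize; 0% = DMSO only wells and the 100% control is not given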
* hit, by the source's call; · = no result given; ! = not active in a repeat.

SMILES	core dimer inh	NadD block	ABHD5 PLIN5 PPI	rCAG binder	ABHD5 PLIN5 conf	HNF4 split-luc
CCCCCCCCN1C(=O)[C@H](CC(=O)NCCCOC)C[C@@]2(C(=O)OCC)CCCC=C12	·	-4	4	3	·	·
O=S1(=O)CCOCC(CO)N1Cc1cccc(Br)c1 (centres undefined)	·	·	·	2	·	·
CCOc1ccc(C(CN2CCOCC2)C(C)=O)cc1OC (centres undefined)	·	5	34*	2	12	57*
CC(C)(C)NCC(=Cc1ccccc1)C(=O)c1ccccc1	·	-2	41*	0	69*	54*
COc1cc2c(cc1NC(=O)CSc1nnc(-c3ccccn3)n1-c1ccccc1)oc1ccccc12	·	·	·	10	·	·
CC(=O)c1c(C)oc2ccc(NS(=O)(=O)c3ccc(O)c(C(=O)O)c3)cc12	8	-3	1	19	·	·
CC/C(=C(\c1ccccc1)c1ccc(OCCN(C)C)cc1)c1ccccc1	-16	3	38*!	1	72*	26*
CC(=O)OCCNc1cc(SCc2ccco2)c2nonc2c1[N+](=O)[O-]	4	13	10	·	·	·
CC1=CC(C)(C)Nc2ccc(OC(=O)c3cccnc3)cc21	-11	5	78*	-5	97*	72*
O=C1NC(=Nc2ccc(O)cc2)S/C1=C/c1ccco1	-10	-3	5	12	·	·
O=C1N/C(=C/c2ccc(N3CCOCC3)o2)C(=O)N1c1cccc(Cl)c1	-19	15	70*	14	71*	100*
CC(C)C[C@H]1CNC(=O)C(=O)N1C[C@@H]1CCCN1C[C@H](Cc1ccccc1)N1C[C@H](CC(C)C)N(CC2CCCCC2)C(=O)C1=O	·	·	·	5	·	·
Cc1cc2c(cc1C)-n1nnnc1C(N1CCN(c3ccccc3F)CC1)C(=O)N2 (centres undefined)	·	·	-2	5	·	·
COc1ccc(/C=N\NC(=O)c2ccccc2)cc1COc1ccccc1	6	-6	1	2	·	·
O=C1C(=O)c2c(C(=O)c3ccccc3)coc2-c2ccccc21	-10	0	69*	10	85*	45*
Cc1cc(NS(=O)(=O)c2ccc(NC(=O)CSc3nnc(-c4ccccn4)n3Cc3ccco3)cc2)nc(C)n1	·	·	·	22	·	·
O=C(NCC(F)(F)F)c1cc2c(c(-c3cccc(-c4ccccc4F)c3)n1)[C@H](CCO)N(C(=O)CC1CC1)C2	·	-11	9	9	·	·
N#Cc1ccccc1Cn1cc(/C=C/[N+](=O)[O-])c2ccccc21	18	-2	69*	11	100*	96*
COc1cc2sc(-c3ccc(S(C)(=O)=O)cc3)c(C(=O)NCc3ccc(C)o3)c2cc1OC	·	3	33*	4	9	20*
CCOC(=O)N1CCc2c(sc(NC(=O)CCS(=O)(=O)c3ccccc3)c2C(N)=O)C1	-16	-2	30*	1	24*	37*
COc1ccc(-n2sc3ccc(F)cc3c2=O)cc1	·	-2	86*	8	93*	120*
Fc1cccc(Cc2c(C3CCCCC3)nc3c4ccccc4ccn23)c1	·	15	-4	8	·	·
CC(=O)c1ccc2noc(-c3ccccc3)c2c1	-9	3	28*	6	31*	49*
N#Cc1cc2c(=O)n3ccccc3nc2n(Cc2ccco2)c1=NC(=O)c1ccco1	23	10	50*	23	7	26*
O=C(C[C@H]1C=C[C@@H](NC(=O)c2ccncc2)[C@@H](CO)O1)NCC1CC1	·	·	1	-1	·	·
O=[N+]([O-])c1ccc(N2N=C(c3ccco3)CC2c2ccccc2)cc1 (centres undefined)	87*	7	29*	24	17	24*
Oc1ccc2sc(-c3ccccc3O)c(-c3ccc(OCCN4CCCCC4)cc3)c2c1	·	2	27*	8	18	·
N=C1/C(=C/c2ccco2)C(=O)N=C2SC(CC(=O)N3CCCC3)=NN12	8	0	7	24	·	·
Cn1c(=O)c2cc(S(=O)(=O)N3CCN(CCO)CC3)ccc2n(C)c1=O	·	·	·	0	·	·
